Series [1] has as its target T1, Sodium/glucose cotransporter 2 (Homo sapiens, UniProt P31639).
T1 sequence (P31639 whole entry): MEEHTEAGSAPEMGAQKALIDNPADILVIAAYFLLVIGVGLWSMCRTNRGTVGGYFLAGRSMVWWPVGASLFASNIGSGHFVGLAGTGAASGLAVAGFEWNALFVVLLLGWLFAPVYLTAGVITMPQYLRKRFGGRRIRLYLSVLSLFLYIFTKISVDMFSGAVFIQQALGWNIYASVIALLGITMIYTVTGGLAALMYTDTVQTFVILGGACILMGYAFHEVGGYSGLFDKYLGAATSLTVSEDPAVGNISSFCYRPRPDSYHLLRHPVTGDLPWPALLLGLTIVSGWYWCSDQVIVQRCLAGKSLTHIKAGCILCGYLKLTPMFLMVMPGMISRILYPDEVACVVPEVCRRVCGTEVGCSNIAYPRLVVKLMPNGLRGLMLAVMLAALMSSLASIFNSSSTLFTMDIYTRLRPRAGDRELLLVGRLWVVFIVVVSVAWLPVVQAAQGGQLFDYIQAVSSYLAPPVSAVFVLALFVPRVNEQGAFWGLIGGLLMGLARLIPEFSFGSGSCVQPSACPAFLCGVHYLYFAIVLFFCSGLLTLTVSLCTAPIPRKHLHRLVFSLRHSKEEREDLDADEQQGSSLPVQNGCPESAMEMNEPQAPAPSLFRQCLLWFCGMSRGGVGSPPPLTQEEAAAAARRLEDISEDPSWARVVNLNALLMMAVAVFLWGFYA
The series can be described thus: Inhibition of human SGLT2 expressed in CHO cells assessed as reduction in [14C]AMG uptake after 1 hr by microbeta counting method. It is filed as cell-based. The procedure, abridged: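 CHO cells stably expressing human SGLT2 (or SGLT1); inhibition of sodium-dependent uptake of [14C]α-methyl-D-glucopyranoside measured; EC50 from at least two independent experiments, each in triplicate.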

A short description of series [2]: AUC (0 to infinity) in Sprague-Dawley rat at 1.1 mg/kg, iv. Conditions: in vivo. The class given is ADME, organism-based. Set-up: dose 1.1 mg/kg, route intravenous, time infinity. The procedure, abridged: (§1)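 Rats got a single intravenous or oral dose, with 3 animals per route. Pharmacokinetic parameters were derived, including T1/2, clearance, Vss, Cmax, Tmax, AUC(0-inf) and oral bioavailability (F).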

Series [3] in a line: Volume of distribution at steady state in Sprague-Dawley rat at 1.1 mg/kg, iv. The class given is ADME, organism-based. As to conditions: in vivo, read-out: Vdss.
A short description of series [4]: Tmax in Sprague-Dawley rat at 1.1 mg/kg, po. It is filed as ADME, organism-based. As to conditions: in vivo.
Series [5] can be described thus: Oral bioavailability in Sprague-Dawley rat at 1.1 mg/kg. It is filed as ADME, organism-based. As to conditions: in vivo.
Series [6] is described as follows: Cmax in Sprague-Dawley rat at 1.1 mg/kg, po. Set-up: dose 1.1 mg/kg, route oral. Conditions: in vivo. The class given is ADME, organism-based.
Series [7] can be described thus: Clearance in Sprague-Dawley rat at 1.1 mg/kg, iv. The class given is ADME, organism-based. Conditions: in vivo.
Series [8] in a line: AUC (0 to infinity) in Sprague-Dawley rat at 1.1 mg/kg, po. The class given is ADME, organism-based. Set-up: dose 1.1 mg/kg, time infinity, route oral. Conditions: in vivo. In short, it runs like this:
as §1

Series [9] is described as follows: Elimination half life in Sprague-Dawley rat at 1.1 mg/kg, po. As to conditions: in vivo, read-out: beta t1/2 (converted). It is filed as ADME, organism-based.
The nature of series [10]: Elimination half life in Sprague-Dawley rat at 1.1 mg/kg, iv. It is filed as ADME, organism-based. Conditions: in vivo, read-out: beta t1/2 (converted).
Series [11] can be described thus: Volume of distribution at steady state in Sprague-Dawley rat at 1 mg/kg, iv. It is filed as ADME, organism-based. As to conditions: in vivo, read-out: Vdss.
A short description of series [12]: AUC (0 to infinity) in Sprague-Dawley rat at 1 mg/kg, po. The class given is ADME, organism-based. Set-up: dose 1 mg/kg, time infinity, route oral. Conditions: in vivo. The procedure, abridged: as §1
Series [13] can be described thus: Cmax in Sprague-Dawley rat at 1 mg/kg, po. Set-up: dose 1 mg/kg, route oral. It is filed as ADME, organism-based. As to conditions: in vivo.
A short description of series [14]: Clearance in Sprague-Dawley rat at 1 mg/kg, iv. The class given is ADME, organism-based. Conditions: in vivo.
The nature of series [15]: AUC (0 to infinity) in Sprague-Dawley rat at 1 mg/kg, iv. The class given is ADME, organism-based. Set-up: dose 1 mg/kg, time infinity, route intravenous. As to conditions: in vivo. The procedure, abridged:
as §1

A short description of series [16]: Oral bioavailability in Sprague-Dawley rat at 1 mg/kg. It is filed as ADME, organism-based. As to conditions: in vivo.
Series [17] can be described thus: Elimination half life in Sprague-Dawley rat at 1 mg/kg, iv. The class given is ADME, organism-based. Conditions: in vivo, read-out: beta t1/2 (converted).
Series [18] in a line: Elimination half life in Sprague-Dawley rat at 1 mg/kg, po. The class given is ADME, organism-based. As to conditions: in vivo, read-out: beta t1/2 (converted).
Series [19] can be described thus: Tmax in Sprague-Dawley rat at 1 mg/kg, po. The class given is ADME, organism-based. As to conditions: in vivo.
For series [20], the system named is Rattus norvegicus. Briefly: In vivo inhibition of SGLT2 in Sprague-Dawley rat assessed as urinary glucose excretion per 200 gram of body weight at 0.1 mg/kg, po administered as single dose measured after 24 hrs. It is filed as functional. In short, it runs like this:
(§2)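 Normal SD rats given a single oral dose (0.1, 1, 10 or 50 mg/kg) or vehicle; urine collected over 24 h and glucose excretion expressed as mg per 200 g body weight; mean ± SEM, n = 4/group (vehicle n = 8).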

Series [21] deals with Rattus norvegicus. The series can be described thus: Antihyperglycemic activity in streptozotocin-induced diabetic Sprague-Dawley rat model assessed as reduction in blood glucose level at 0.1 to 10 mg/kg, po administered as single dose measured after 5 hrs relative to control. The class given is functional. Set-up: scale not given: the % may be the effect or the level left. The procedure, abridged: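 STZ-diabetic SD rats (blood glucose >450 mg/dL), single oral dose 0.1 or 10 mg/kg or vehicle; tail-vein blood sampled at 0 (predose), 0.5, 1, 2, 3, 4 and 5 h for glucose; reduction expressed versus vehicle control; mean ± SEM, n = 6/group.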

A further series concerns the target hERG (KCNH2) (Homo sapiens, UniProt Q12809). Briefly: Inhibition of human ERG at 10 uM by radioligand assay relative to control. The procedure, abridged: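 hERG radioligand binding assay run externally by a contract laboratory; test compound at 10 µM, percent inhibition reported.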
Series [22] relates to Rattus norvegicus. The series can be described thus: In vivo inhibition of SGLT2 in Sprague-Dawley rat assessed as urinary glucose excretion per 200 gram of body weight at 10 mg/kg, po administered as single dose measured after 24 hrs. The class given is functional. In short, it runs like this: as §2
Series [23] has as its system Rattus norvegicus. The series can be described thus: In vivo inhibition of SGLT2 in Sprague-Dawley rat assessed as increase in urinary glucose excretion per 200 gram of body weight at 0.1 to 50 mg/kg, po administered as single dose measured after 24 hrs relative to control. It is filed as functional. The procedure, abridged: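 Normal Sprague-Dawley rats were given a single oral dose of 0.1, 1, 10 or 50 mg/kg. Urine was collected over 24 h and glucose excretion expressed as mg glucose per 200 g body weight, relative to vehicle controls. Groups were n = 4, with vehicle n = 8. Data are mean ± SEM; p < 0.05 vs vehicle.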

Series [24] concerns Rattus norvegicus. Briefly: In vivo inhibition of SGLT2 in Sprague-Dawley rat assessed as urinary glucose excretion per 200 gram of body weight at 50 mg/kg, po administered as single dose measured after 24 hrs. It is filed as functional. In short, it runs like this: as §2
The test system of series [25] is Rattus norvegicus. Briefly: In vivo inhibition of SGLT2 in Sprague-Dawley rat assessed as urinary glucose excretion per 200 gram of body weight at 1 mg/kg, po administered as single dose measured after 24 hrs. It is filed as functional. The procedure, abridged:
as §2

hERG (KCNH2), sequence (Q12809 whole entry): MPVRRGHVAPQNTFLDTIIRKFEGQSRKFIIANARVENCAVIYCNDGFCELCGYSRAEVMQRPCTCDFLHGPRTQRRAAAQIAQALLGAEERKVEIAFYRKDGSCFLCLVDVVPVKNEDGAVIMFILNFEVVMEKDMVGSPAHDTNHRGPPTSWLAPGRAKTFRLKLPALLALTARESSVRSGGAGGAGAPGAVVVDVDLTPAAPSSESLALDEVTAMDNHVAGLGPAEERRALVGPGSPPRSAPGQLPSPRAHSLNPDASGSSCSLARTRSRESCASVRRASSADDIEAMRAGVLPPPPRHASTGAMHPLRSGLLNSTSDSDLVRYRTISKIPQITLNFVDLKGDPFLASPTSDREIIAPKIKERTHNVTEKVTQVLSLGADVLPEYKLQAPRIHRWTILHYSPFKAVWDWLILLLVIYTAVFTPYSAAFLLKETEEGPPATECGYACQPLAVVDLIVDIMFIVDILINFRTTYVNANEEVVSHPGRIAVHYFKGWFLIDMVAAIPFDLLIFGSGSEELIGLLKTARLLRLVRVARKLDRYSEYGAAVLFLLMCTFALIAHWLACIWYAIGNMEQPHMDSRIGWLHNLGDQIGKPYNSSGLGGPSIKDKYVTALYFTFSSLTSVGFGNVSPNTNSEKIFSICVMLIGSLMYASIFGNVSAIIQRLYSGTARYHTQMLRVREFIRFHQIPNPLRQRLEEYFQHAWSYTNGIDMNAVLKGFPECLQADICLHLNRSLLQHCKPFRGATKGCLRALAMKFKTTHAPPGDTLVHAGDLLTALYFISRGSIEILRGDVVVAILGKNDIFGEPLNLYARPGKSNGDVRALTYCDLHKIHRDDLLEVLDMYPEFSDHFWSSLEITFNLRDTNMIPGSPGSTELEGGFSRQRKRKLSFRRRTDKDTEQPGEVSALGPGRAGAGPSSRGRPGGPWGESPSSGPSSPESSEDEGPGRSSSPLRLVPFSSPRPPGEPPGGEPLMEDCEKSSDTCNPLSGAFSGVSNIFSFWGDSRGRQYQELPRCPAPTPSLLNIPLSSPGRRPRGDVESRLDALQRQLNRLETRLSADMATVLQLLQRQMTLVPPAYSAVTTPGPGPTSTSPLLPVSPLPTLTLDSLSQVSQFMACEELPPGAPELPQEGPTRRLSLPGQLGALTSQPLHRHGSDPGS

Turning to `CCOc1ccc(Cc2cc([C@@H]3O[C@H](CNO)[C@@H](O)[C@H](O)[C@H]3O)ccc2Cl)cc1`, the EC50 in series [1] was determined as 95 nM.
On the same count and under the same terms, as for `CCOc1ccc(Cc2cc([C@@H]3O[C@H](/C=N/Nc4ccc([N+](=O)[O-])cc4)[C@@H](O)[C@H](O)[C@H]3O)ccc2Cl)cc1`, the figure is 370 nM.
Same read-out and setting: as for `CCO/N=C/[C@H]1O[C@@H](c2ccc(Cl)c(Cc3ccc(OCC)cc3)c2)[C@H](O)[C@@H](O)[C@@H]1O`, the figure is 335 nM; as for `CCC#CCO/N=C/[C@H]1O[C@@H](c2ccc(Cl)c(Cc3ccc(OCC)cc3)c2)[C@H](O)[C@@H](O)[C@@H]1O`, 396 nM; as for `CCOc1ccc(Cc2cc([C@@H]3O[C@H](/C=N/NC(C)=O)[C@@H](O)[C@H](O)[C@H]3O)ccc2Cl)cc1`, 395 nM.
In the case of `CCOc1ccc(Cc2cc([C@@H]3O[C@H](/C=N/NCCO)[C@@H](O)[C@H](O)[C@H]3O)ccc2Cl)cc1`, the area under the curve AUC(0-inf) in series [2] turned out to be 1030 ng·h/mL; in [8] it was 73 ng·h/mL. For the same compound, the Vd in series [3] was 0.8 L/kg. Besides, in series [4], the Tmax was determined as 0.7 h. The EC50 in series [1] stood at 88 nM. This compound also had a bioavailability in series [5] of 7.1%. Besides, the peak concentration (Cmax) in series [6] turned out to be 34.5 ng/mL. For the same compound, the clearance in series [7] turned out to be 17.6 mL/min/kg. For the same compound, the half-life in series [9] was 1.2 h; in [10] it was 0.7 h.
Turning to `CCOc1ccc(Cc2cc([C@@H]3O[C@H](/C=N/NC(=O)c4ccsc4)[C@@H](O)[C@H](O)[C@H]3O)ccc2Cl)cc1`, in series [1], the EC50 is 208 nM.
With `CCOc1ccc(Cc2cc([C@@H]3O[C@H](CNOC)[C@@H](O)[C@H](O)[C@H]3O)ccc2Cl)cc1`, the Vd in series [11] was 1.8 L/kg. The AUC(0-inf) amounted to 352 ng·h/mL in series [12] and 1070 ng·h/mL in series [15]. In addition, the half-maximal effective concentration (EC50) in [1] is 63 nM. Further, the Cmax in series [13] was determined as 67.2 ng/mL. Further, in series [14], the clearance turned out to be 16.5 mL/min/kg. In series [16], the bioavailability amounted to 32.8%. Also, the half-life in series [17] was 1.9 h; in series [18] it was 3 h. Besides, the time of peak concentration (Tmax) in series [19] was determined as 1.3 h.
For `CCOc1ccc(Cc2cc([C@@H]3O[C@H](/C=N/OCCC(C)(C)C)[C@@H](O)[C@H](O)[C@H]3O)ccc2Cl)cc1`, the EC50 in series [1] turned out to be 8540 nM.
Turning to `CCOc1ccc(Cc2cc([C@@H]3O[C@H](/C=N/NC4=NCCN4)[C@@H](O)[C@H](O)[C@H]3O)ccc2Cl)cc1`, in series [1], the concentration for a half-maximal effect (EC50) amounted to 429 nM.
On the same count and under the same terms, as for `CCOc1ccc(Cc2cc([C@@H]3O[C@H](/C=N/OCC4CC4)[C@@H](O)[C@H](O)[C@H]3O)ccc2Cl)cc1`, the figure is 1950 nM; as for `CCOc1ccc(Cc2cc([C@@H]3O[C@H](/C=N/NC(=O)c4ccncc4)[C@@H](O)[C@H](O)[C@H]3O)ccc2Cl)cc1`, 173 nM.
On to `CCOc1ccc(Cc2cc([C@@H]3O[C@H](/C=N/O)[C@@H](O)[C@H](O)[C@H]3O)ccc2Cl)cc1`, for which the Activity with Rattus norvegicus [20] is reported as 275 mg; in the series with Rattus norvegicus [21], 44%; in the series on Rattus norvegicus [22], 1935 mg; in the series on Rattus norvegicus [24], 2732 mg; in the series with Rattus norvegicus [25], 2215 mg. Further, in series [11], the Vd was found to be 1.8 L/kg. In addition, the Tmax in series [4] was determined as 1 h. The same compound displayed an inhibition at 10 µM at hERG (KCNH2) of 2%. Moreover, the EC50 in series [1] was 46 nM. Besides, in series [5], the bioavailability was found to be 64%. This compound also displayed a clearance in [14] of 5 mL/min/kg. Also, in series [6], the Cmax came to 239 ng/mL. In the series with Rattus norvegicus [23], the “fold change (FC)” value is reported as 476 - 4730. For the same compound, the values for the AUC(0-inf) in series [8] and in [15] were 2270 ng·h/mL and 3270 ng·h/mL, respectively. In addition, the half-life in [9] is 9 h; in [17], 4.7 h.
Consider `CCOc1ccc(Cc2cc([C@@H]3O[C@H](CNNC(=O)c4ccco4)[C@@H](O)[C@H](O)[C@H]3O)ccc2Cl)cc1`, for which the EC50 in [1] worked out at 151 nM.

(Values after ChEMBL document CHEMBL4138227, “Identification of an oxime-containing C-glucosylarene as a potential inhibitor of sodium-dependent glucose co-transporter 2” (Eur J Med Chem, 2018).)
